Measurements published in ChEMBL document CHEMBL1143837, “In vitro activities of various antimicrobials alone and in combination with tigecycline against carbapenem-intermediate or -resistant Acinetobacter baumannii” (2007).
Values after ≈ are worked out from the molar mass of the structure shown. Active and inactive are the calls of the source. The rule behind the calls is not given here.

What was measured:
Acinetobacter baumannii [1] = assay: Antimicrobial activity against carbapenem-intermediate or resistant Acinetobacter baumannii isolates by agar dilution method; assay type: functional
Outline: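 Clinical isolates with imipenem or meropenem MIC ≥8 mg/liter were tested by agar dilution on Mueller-Hinton agar supplemented with 25 mg/liter calcium and 12.5 mg/liter magnesium. Inoculum was ~10⁴ CFU per spot from a 0.5 McFarland BHI suspension. Plates were incubated at 35°C for 18–24 h. Growth beyond a single colony or a slight haze counted as growth.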

Acinetobacter baumannii [2] = assay: Antimicrobial activity against carbapenem-intermediate or resistant Acinetobacter baumannii assessed as percent susceptible isolates; assay type: functional
Acinetobacter baumannii [3] = assay: Antimicrobial activity against carbapenem-intermediate or resistant Acinetobacter baumannii isolates by broth microdilution method; assay type: functional
Outline: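 Tigecycline MIC by broth microdilution in freshly prepared CAMHB (25 mg/liter calcium, 12.5 mg/liter magnesium). Approximately 5 × 10⁵ CFU/ml was added to serial drug dilutions and incubated in ambient air at 35°C for 18–24 h. Isolates had imipenem or meropenem MIC ≥8 mg/liter.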

Acinetobacter baumannii [4] = assay: Bactericidal activity against carbapenem-resistant Acinetobacter baumannii AA557 by time kill curve analysis; assay type: functional, organism-based
Outline: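 Time-kill on AA557: mid-log (4 h) inoculum at ~5 × 10⁵ CFU/ml in 10 ml fresh CAMHB with tigecycline at 0.5×, 1×, 2× or 4× MIC, or at the calculated average free steady-state serum level, plus growth control. Sampled at 0, 2, 4, 8, 24 and 48 h and plated in duplicate on sheep-blood TSA (35°C, 18–24 h). Detection limit 40 CFU/ml. Experiments run in duplicate.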

Acinetobacter baumannii [5] = assay: Bactericidal activity against carbapenem-resistant Acinetobacter baumannii AA557 assessed as reduction in colony count at 2 mg/liter after 24 hrs by time kill curve analysis; assay type: functional, organism-based

NCC[C@H](O)C(=O)N[C@@H]1C[C@H](N)[C@@H](O[C@H]2O[C@H](CN)[C@@H](O)[C@H](O)[C@H]2O)[C@H](O)[C@H]1O[C@H]1O[C@H](CO)[C@@H](O)[C@H](N)[C@H]1O [AMIKACIN]
MIC50 (Acinetobacter baumannii [1]): 32 µg/mL (≈ 54.6 µM)
MIC90 (Acinetobacter baumannii [1]): > 32 µg/mL
Activity (Acinetobacter baumannii [2]): 38%

O=C(O)c1cn(C2CC2)c2cc(N3CCNCC3)c(F)cc2c1=O [CIPROFLOXACIN]
Activity (Acinetobacter baumannii [2]): 0%

C[C@H]1c2cccc(O)c2C(=O)C2=C(O)[C@]3(O)C(=O)C(C(N)=O)=C(O)[C@@H](N(C)C)[C@@H]3[C@@H](O)[C@@H]21.O [DOXYCYCLINE]
MIC50 (Acinetobacter baumannii [1]): 2 µg/mL
MIC90 (Acinetobacter baumannii [1]): > 32 µg/mL
Activity (Acinetobacter baumannii [2]): 56%

C[C@@H](O)[C@H]1C(=O)N2C(C(=O)O)=C(SCCNC=N)C[C@H]12 [IMIPENEM ANHYDROUS]
MIC50 (Acinetobacter baumannii [1]): 4 µg/mL (≈ 13.4 µM)
MIC90 (Acinetobacter baumannii [1]): 64 µg/mL (≈ 214 µM)
Activity (Acinetobacter baumannii [2]): 20%

C[C@@H](O)[C@H]1C(=O)N2C(C(=O)O)=C(S[C@@H]3CN[C@H](C(=O)N(C)C)C3)[C@H](C)[C@H]12 [MEROPENEM]
MIC50 (Acinetobacter baumannii [1]): 16 µg/mL (≈ 41.7 µM)
MIC90 (Acinetobacter baumannii [1]): > 128 µg/mL
Activity (Acinetobacter baumannii [2]): 4%

CN(C)c1ccc(O)c2c1C[C@H]1C[C@H]3[C@H](N(C)C)C(O)=C(C(N)=O)C(=O)[C@@]3(O)C(O)=C1C2=O [MINOCYCLINE]
MIC50 (Acinetobacter baumannii [1]): 0.5 µg/mL (≈ 1.09 µM)
MIC90 (Acinetobacter baumannii [1]): 8 µg/mL (≈ 17.5 µM)
Activity (Acinetobacter baumannii [2]): 83%

CO[C@H]1/C=C/O[C@@]2(C)Oc3c(C)c(O)c4c(O)c(c(/C=N/N5CCN(C)CC5)c(O)c4c3C2=O)NC(=O)/C(C)=C\C=C\[C@H](C)[C@H](O)[C@@H](C)[C@@H](O)[C@@H](C)[C@H](OC(C)=O)[C@@H]1C [RIFAMPIN]
MIC50 (Acinetobacter baumannii [1]): 4 µg/mL (≈ 4.86 µM)
MIC90 (Acinetobacter baumannii [1]): 8 µg/mL (≈ 9.72 µM)
Activity (Acinetobacter baumannii [2]): inactive

CN(C)c1cc(NC(=O)CNC(C)(C)C)c(O)c2c1C[C@H]1C[C@H]3[C@H](N(C)C)C(O)=C(C(N)=O)C(=O)[C@@]3(O)C(O)=C1C2=O [TIGECYCLINE]
MIC50 (Acinetobacter baumannii [3]): 1 µg/mL (≈ 1.71 µM)
MIC90 (Acinetobacter baumannii [3]): 2 µg/mL (≈ 3.41 µM)
Activity (Acinetobacter baumannii [2]): 95%
Activity (Acinetobacter baumannii [4]): Active

POLYMYXIN B
MIC50 (Acinetobacter baumannii [1]): 1 µg/mL
MIC90 (Acinetobacter baumannii [1]): 1 µg/mL
Activity (Acinetobacter baumannii [2]): 100%
log10CFU/ml (Acinetobacter baumannii [5]): 1.6
